Assay outcomes: PubChem BioAssay, Broad Institute
The list is not random: actives were taken first. Their share in the collection is about 2.6%.
esBAF inh: Bmi1 luciferase reporter increase in mESCs, primary screen, esBAF inhibitor project, mouse ES cells, Bmi1 luciferase knock-in, single point; 24 h; 100% = twice the neutral-well signal; reporter increase, % at 12.5 µM; hit rate 2% among 350,000; in the data active = activation above about 40%; inconclusive = no clear call, values can overlap the other calls;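 note: a rise in the Bmi1 reporter signal indicates esBAF inhibition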
Wnt act: Wnt/beta-catenin pathway activators, primary screen, cell-based, plate reader, single point; Wnt/beta-catenin reporter cell assay, activator; activation, % at 9.35 µM; hit rate 1.2% among 300,000; in the data active = activation above about 30%, passing the limit was not always enough; inconclusive = no clear call, values can overlap the other calls
Vif inh: HIV Vif self-association inhibitors, primary screen, imaging, HEK293T, single point; HEK293T cells, Vif self-association by quenched fluorescence, 24 h; inhibition, % at 7.49 µM; hit rate 0.35% among 340,000; in the data active = inhibition above about 50%, passing the limit was not always enough; inconclusive = no clear call, values can overlap the other calls; inactive = below about 31%
MITF act: activators of MITF-driven TRPM1 promoter reporter, primary screen, cell-based, SK-MEL-5, luciferase, single point | SK-MEL-5 TRPM1-promoter luciferase, 24 h; % of positive control, neutral wells = 0 | activation, % at 12.5 µM | hit rate 0.75% among 300,000;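 active = mean activation of at least 80% with every replicate also reaching 80%; inconclusive = mean reaches 80% but some replicate falls short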
Xi reactivation: activators of inactive X chromosome reactivation, primary screen, imaging, XiGFP fibroblasts, GFP high-content imaging, set 2; XiGFP mouse fibroblasts, % GFP-positive cells imaging, 3 d; cells co-treated with 5-aza-dC sensitizer; scaled so ellipticine positive control = 100%; activation, % at 7.58 µM; hit rate 0.055% among 360,000; AID 743238, 2013;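 active = mean normalized replicate activation at least 10% and every replicate at or above 10%; inconclusive = only one of the two criteria met; inactive = mean below 10% and not all replicates reach 10%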
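System: 68-5-11 XiGFP fibroblast line | Buffer or medium: DMEM containing 5-aza-dC | Compound: Single point | Times: Compounds 3 days, fix/stain 15 min at room temperature | Benchmarks: Positive control ellipticine, 6 µM final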
Numbers stand for hits; n = inactive; u = inconclusive; x = no result given.

SMILES	esBAF inh	Wnt act	Vif inh	MITF act	Xi reactivation
O=c1oc2ccccc2c(Nc2ccc(F)cc2)c1[N+](=O)[O-]	x	n	n	n	n
COc1cc(C=NN2CCCCC2)cc(OC)c1OC	n	n	n	x	n
O=C(CCCC(=O)c1ccc(O)cc1)c1ccc(O)cc1	n	56	n	98	n
O=C(Nc1nccs1)c1ccc(-c2ccc(F)cc2)o1	x	37	n	142	n
O=[N+]([O-])c1cccc(-c2nnc(-c3ccc4c(c3)OCO4)o2)c1	x	n	n	n	n
O=C(Nc1ccc2c(c1)[C@@H]1C[C@@H](CC(=O)N3CCOCC3)O[C@@H](CO)[C@@H]1O2)C1CCOCC1	n	x	x	x	n
COc1ccc(C(=O)NC2CC3CCCC(C2)N3Cc2ccccc2)cc1OC (configuration not stated)	n	n	52	n	n
CC(C)CN(CCOc1cccc(N2C(=O)C3=C(CCCC3)C2=O)c1)CC(C)C	x	42.3	n	n	n
Cc1ccccc1-c1nc2cc(Cl)ccc2c(=O)o1	x	n	n	n	n
Cc1ccc(-c2nc(N)s[n+]2-c2ccccc2)cc1	x	53.5	n	n	n
Cc1ccc(-n2nc3ccc(N)cc3n2)cc1	x	x	n	n	x
CC1=NN(C(N)=S)C(=O)C1N=Nc1ccc([N+](=O)[O-])cc1 (configuration not stated)	76	x	n	n	x
O=C(/C=C/c1ccc(O)cc1)c1ccc(O)cc1O	70.0	n	n	n	n
COc1ccc2c3c([nH]c2c1)[C@H](CO)N(C(=O)Nc1ccc(F)cc1)CC31CCN(Cc2cc(F)ccc2F)CC1	x	x	x	x	n
Oc1[nH]c2ccccc2c1C=Nc1ccccc1	u	45	n	u	x
Cc1ccccc1S(=O)(=O)N1CC[C@@H]2[C@@H](CO)Nc3ccc(-c4ccc(C#N)cc4)cc3[C@@H]21	n	x	x	x	n
Cc1cccc(Oc2coc3cc(OC(=O)c4cncc(Br)c4)ccc3c2=O)c1	34	n	n	n	n
Cc1cccc(-c2ccc([C@H]3[C@H](CO)N4C(=O)CN(C(=O)c5cccnc5)C[C@@H]34)cc2)c1	x	x	x	x	n
CCOC(=O)c1sc(=NC(=O)c2ccc(Cl)s2)n(C)c1C	x	n	n	n	n
CNC[C@@H]1Oc2ccc(NC(=O)NC3CCCCC3)cc2C(=O)N([C@@H](C)CO)C[C@@H]1C	n	x	x	x	n
CN(C)c1ccc(NC(=O)c2sc(SCC(=O)Nc3ccc(Br)cc3)nc2N)cc1	x	x	n	n	x
Cc1ccc(Nc2nc(N)nc(CSc3ncccn3)n2)cc1	n	x	n	u	x
O=C(COc1cccc2cccnc12)Nc1nccs1	n	53	u	x	x
O=C(N/N=C\c1ccco1)Nc1cccc(Cl)c1	x	48	n	n	n
COc1cccc(/C=N/Nc2snc(SC)c2C#N)c1	x	x	n	n	x
SMILES	esBAF inh	Wnt act	Vif inh	MITF act	Xi reactivation
N/C(=N\OC(=O)c1cccc(F)c1)c1cccc([N+](=O)[O-])c1	61	n	n	x	n
O=C(NC1CCCCC1)c1ccc(-c2cccc([N+](=O)[O-])c2)o1	x	32	x	116	n
CC(CNC(=O)c1ccccc1Cl)c1ccccc1 (configuration not stated)	48.0	n	n	n	n
CCOC(=O)C1(C)C=C(Nc2ccc(OC)cc2)C(=O)N1c1ccc(OC)cc1 (configuration not stated)	x	x	n	n	n
OCCN(/C=N/c1nc(-c2ccc(Br)cc2)cs1)CCO	41	n	n	n	x
O=C(NN=C1CCCC1)c1ccc(Cl)cc1	n	n	n	n	n
Cc1nn(-c2ccc(C(=O)O)cc2)c(N)c1-c1ccccc1	61.2	n	n	n	x
C[C@H]1CN([C@@H](C)CO)C(=O)c2cc(-c3ccc(F)cc3)cnc2O[C@@H]1CN(C)C(=O)C1CCC1	n	x	x	x	n
C[C@H]1CN([C@@H](C)CO)C(=O)c2c(c3ccccc3n2C)-c2ccccc2CO[C@@H]1CN(C)C(=O)CCC(F)(F)F	n	x	x	x	n
Cc1nc(Nc2ccccc2C(F)(F)F)sc1C(=O)N(C)C	48.6	n	n	n	n
COc1ccc2c(c1)O/C(=C\c1sccc1C)C2=O	42	x	n	n	n
CCSc1nnc2c(n1)[nH]c1c(C)cccc12	88.8	x	n	n	x
O=C(Nc1cccnc1Cl)c1cc2c(s1)-c1ccccc1OC2	46.0	n	n	n	n
COc1ccccc1C(=O)Nc1ccc2nc3n(c(=O)c2c1)CCCC3	n	n	n	n	n
C#Cc1ccc2c(c1)COc1c3ccccc3nn1-2	n	n	n	n	n
Cc1noc(C)c1NC(=O)N(C)C[C@H]1Oc2c(NC(=O)CCCCCC(=O)Nc3ccccc3N)cccc2C(=O)N([C@H](C)CO)C[C@@H]1C	x	x	x	x	n
COc1cc(NC(=O)C(C)C)ccc1NC(=O)c1cc2ccccc2o1	60	n	n	84	n
COc1ccc2c3c(n(C)c2c1)[C@H](CO)N(C(=O)C1CCOCC1)CC31CCN(C(=O)C2CCOCC2)CC1	x	x	x	x	n
O=[N+]([O-])c1cccc(-c2csc(Nc3ccccc3)n2)c1	52.4	n	n	n	n
COc1ccc(CNC(=O)C[C@@H]2C[C@H]3c4cc(NS(C)(=O)=O)ccc4O[C@H]3[C@@H](CO)O2)cc1	n	x	x	x	n
C[C@@H]1CN([C@@H](C)CO)C(=O)c2cccc(NC(=O)CCCCCC(=O)Nc3ccccc3N)c2O[C@H]1CN(C)S(=O)(=O)c1ccc(Cl)cc1	n	x	x	x	n
O=C(NCC[C@@H]1CC[C@@H](NC(=O)C2CCC2)[C@@H](CO)O1)c1cc(Cl)cc(Cl)c1	n	x	x	x	n
CCC(C)c1ccc(NC(=O)C2CC3CCC2C3)cc1 (configuration not stated)	x	n	n	x	n
CO[C@H]1CN(C)C(=O)c2cc(NS(=O)(=O)CC(F)(F)F)ccc2OC[C@@H](C)N(Cc2ccccn2)C[C@@H]1C	n	x	x	x	n
CCN(C[C@H]1N[C@H](CO)[C@H]1c1ccc(-c2ccccc2)cc1)C(=O)COC	n	x	x	x	n
SMILES	esBAF inh	Wnt act	Vif inh	MITF act	Xi reactivation
S=C(NCCc1ccc(Cl)cc1)NC1CCCCC1	63	n	n	89	n
CCn1c(SCc2nc3ccccc3s2)nc2cc(S(=O)(=O)N3CCOCC3)ccc21	62	u	n	n	n
CCOc1cccc(C(=O)Nc2ccc3oc(Cc4ccc(Cl)cc4)nc3c2)c1	n	x	56.4	n	x
O=S(=O)(c1cccs1)N1CCN(Cc2nc3ccccc3s2)CC1	n	36.1	n	x	x
CO[C@@H]1CN(C)C(=O)c2ccc(NS(=O)(=O)c3ccc(F)cc3)cc2OC[C@@H](C)N(C)C[C@H]1C	n	x	x	x	n
COc1ccc(-c2noc(-c3cccc(Cl)c3)n2)cc1OC	49	n	n	u	n
